Source: PubChem
WT yeast gro inh: growth inhibition of WT yeast, mitochondrial fusion screen; AID 1362; inhibition, % at 10 µM; mitochondrial fusion phenotypic screen, WT strain; 2.1% of 190,000 active; in the data active = inhibition above about 58%; tested in S. cerevisiae
ROMK mod: modulators of human ROMK potassium channel | Tet-inducible ROMK, thallium flux fluorescence; actives lie on both sides | P48048 | 2% of 130,000 active | AID 1918 | B-score at 10 µM;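 active = signal ratio slope over the read window, or its plate-corrected B-score, at least 3 SD from the plate mean, either direction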;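 note: B-score of the F/F0 ratio slope over 7 to 12 s after thallium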
Diaphorase act: diaphorase activation or chemical reduction counter-screen; Diaphorase/resazurin coupled assay, resorufin fluorescence, 16 min; active compounds read high; 1 = vehicle wells, 0 = NADH-free wells; activation factor at 20 µM; 0.005% of 190,000 active;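 active = diaphorase activity raised at least twofold by the compound at 20 µM; inactive = activation factor below 2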
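test system = bacterial diaphorase enzyme (C. kluyveri) | quantity = enzyme 0.07 U/mL final | reagent = NADH substrate 0.114 mM plus resazurin dye 0.1 mM, final | incubation = 16 min enzyme reaction, ambient temperature | buffer or medium = HEPES pH 7.4 buffer with MgCl2 and Tween 20 | signal = fluorescence of resorufin, 544 nm excitation, 590 nm emission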
Lmaj promast: reduces viability of Leishmania major promastigotes; resazurin fluorescence viability; inhibition, % at 10 µM; 9% of 200,000 active; AID 1063; in the data active = inhibition above about 50%;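 note: promastigotes grown with compound for 44 hours at 28 °C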
KCC2 mod: modulators of human KCC2 chloride dependent transport; Q9H2X9; KCC2 cells, thallium flux FluoZin-2 fluorescence; B-score of Tl+ flux slope (higher = more flux/activation; lower = inhibition) at 10 µM; 2.2% of 190,000 active; AID 1456;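 active = thallium flux slope and its plate-corrected score both differing from the plate sample mean at a set confidence after two filtering rounds, in either direction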;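 note: slope of fluorescence scaled to starting intensity during 10 to 20 s after thallium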
Diaph inh CS: counter-screen for diaphorase-based assays: diaphorase inhibitors and chemical oxidizers | 0.69% of 190,000 active | inhibition, % at 20 µM | diaphorase resazurin-to-resorufin fluorescence, NADH, 16 min; bacterial (C. kluyveri) enzyme, not human | AID 1217;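 active = primary screen inhibition at 20 µM above a set limit, cut at about 50% in these data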;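 note: plate controls were DMSO with full reaction for no effect and wells lacking NADH for full effect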
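material = Clostridium kluyveri diaphorase enzyme | amount = 0.14 U/mL diaphorase, enzyme working solution | schedule = incubation 16 min, room temperature | detection = fluorescence of resorufin formed from resazurin, Ex 544/Em 590 nm | benchmarks = positive control minus NADH, DMSO neutral control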
* hit, by the source's call; . = no result given. In the library only some 12% were active in any assay of this set; here they are far more common.

SMILES	WT yeast gro inh	ROMK mod	Diaphorase act	Lmaj promast	KCC2 mod	Diaph inh CS
O=C(c1ccc(N2CCCCC2)c([N+](=O)[O-])c1)N1CCOCC1	-12.8	-0.0576	0.9	-7.5	-0.481	7.8
CCCc1ccc(/C=C2\C(=O)c3ccccc3C(O)=C2C(=O)OCC)cc1	58.9*	.	0.5	-7.0	.	45.8
CCOC(=O)C(C(=O)Nc1nc2ccccc2s1)C1CCCCC1 (stereo not drawn)	14.6	.	0.8	85.5*	-0.761	23.3
O=C(c1ccc(Cl)c(Cl)c1)N1CCC(O)(CN2CCOCC2)CC1	-1.3	0.716	1	78.6*	0.395	0.8
CC1(C)CC(C)(O)N(Cc2ccccc2)C(=S)N1 (stereo not drawn)	-0.8	.	0.9	-4.2	0.0242	6.4
Cc1cccc(-n2c(C)cc(/C=N/n3cnnc3)c2C)c1	2.1	.	1.1	14.6	1.49	-6.3
CC(C)n1cc(CN2CCCC(CO)(Cc3cccc(Cl)c3)C2)cn1 (stereo not drawn)	5.3	-1.58	1.2	87.4*	.	-23.9
COC(=O)NCC(c1ccco1)N1CCN(c2ccc(OC)cc2)CC1 (stereo not drawn)	-2.2	-0.8	0.9	-8.1	1.45	13.6
CCCNC(=O)Cn1c(=O)/c(=C\c2ccc(-c3cccc([N+](=O)[O-])c3)o2)s/c1=C\C(=O)C(C)(C)C	0.8	.	1.1	63.3*	-0.975	-5.7
Cc1ccc(-c2nn3c(C)nnc3c3ccccc23)cc1S(=O)(=O)NCCO	18.6	0.127	1	-5.3	0.132	0.4
Cc1ccc(S(=O)(=O)NCCC(=O)Nc2nnc(C3CC3)s2)cc1C	-2.6	-0.337	0.9	2.8	0.00328	9.5
Cn1c(N)c(C(=O)COC(=O)c2cc(-c3ccccc3)nc3ccccc23)c(=O)n(Cc2ccccc2)c1=O	-6.1	1.29	0.8	-3.0	0.964	20.9
CCCN(CCC)C(=O)CC(c1ccccc1)c1ccco1 (stereo not drawn)	.	.	.	.	-1.25	.
COc1ccc(-c2noc(CSc3nnc(CCc4ccccc4)n3-c3ccccc3)n2)cc1OC	37.1	.	0.7	72.0*	-0.0127	25.6
S=C(Nc1ccc(Cl)c(Cl)c1)NN1CCOCC1	0.1	.	0.9	-3.8	0.835	5.9
CCC(CC)C(=O)Nc1cccc(C(=O)Nc2ccc(S(=O)(=O)Nc3ccc(C)cc3)cc2)c1	33.8	.	0.8	67.2*	.	15.3
O=C(NCc1ccc(C(F)(F)F)cc1)C1CC(c2c(Cl)cccc2Cl)=NO1 (stereo not drawn)	-19.3	.	0.7	-0.7	-0.43	26.5
O=C(NC(=S)N1CCN(c2c(Cl)cccc2[N+](=O)[O-])CC1)c1cccs1	77.8*	.	0.8	3.6	.	17.6
COc1cccc(CNC(=O)C2=Cc3cccc(OC)c3OC2)c1	47.6	0.00952	1	1.1	.	2.9
CC1=[N+]([O-])C(C)(C)N(O)C1(C)C	.	.	.	.	-0.568	.
C=CCc1ccc(O)c(-c2cc(CC=C)ccc2O)c1	73.6*	.	0.7	-8.5	1.21	25.1
O=C(c1cc2ccccc2o1)N1CCC(N2CCC(C(=O)N3CCCC3)CC2)CC1	28.2	0.377	0.9	50.0*	0.276	11.2
C/C(=N\NC(=O)COc1ccccc1-c1ccccc1)c1cccnc1	18.1	-0.217	0.9	25.1	-1.18	7.1
O=c1oc2ccccc2c(N2CCCCC2)c1CN1CCCC1	14.2	0.153	0.9	3.8	0.664	10.8
O=C(CSCC(=O)N1CCCCC1)Nc1nc(-c2ccccc2)c(-c2ccccc2)s1	60.3*	-1.41	0.8	7.1	2.18	16.0
SMILES	WT yeast gro inh	ROMK mod	Diaphorase act	Lmaj promast	KCC2 mod	Diaph inh CS
O=c1cc(O)c2ccccc2n1Cc1ccccc1Cl	-2.3	-0.147	0.9	-6.5	-1.76	14.2
COc1cc(-n2c(-c3ccccc3)n[nH]c2=S)c(OC)cc1Cl	10.1	0.645	0.8	58.9*	0.402	15.3
O=C(Cc1ccsc1)N1CCc2c([nH]c3ccccc23)C1c1ccccn1 (stereo not drawn)	2.5	.	0.9	12.7	.	14.2
CCOC(=O)C(C)NC(=O)Cn1ncc2c(=O)oc3ccc(C)cc3c21 (stereo not drawn)	.	-0.0334	.	.	-1.87	.
O=C(CCN1CCOCC1)c1ccccc1	20.2	-0.376	0.8	95.3*	-0.226	15.8
CCOC(=O)N1CCN(C(=O)COc2ccc(Cl)cc2)CC1	6.3	-1.58	0.9	-7.8	0.429	10.3
CCc1nc2ccccc2c(NC(=O)CN2CC(C)CC(C)C2)c1C (stereo not drawn)	-12.3	-0.826	0.9	18.0	-0.347	6.7
CCCNC(=O)Nc1ccsc1C(=O)OC	-7.3	0.0298	0.9	-3.9	-0.694	7.3
OCCNc1ncnc2c1c(-c1ccccc1)c(-c1ccccc1)n2Cc1ccco1	2.9	-0.996	0.7	4.5	-2.8	26.4
C=CCOC(=O)C1=C(C)NC(SCC(=O)N(CC)CC)=C(C#N)C1c1ccco1 (stereo not drawn)	-1.6	-0.0728	0.8	81.2*	-2.43	23.9
COc1cc(/C=C/C(=O)c2ccc(Cl)s2)cc(OC)c1O	14.3	.	0.8	100.1*	-0.66	17.6
C=CCc1cc(OC)ccc1OCCOCCC(C(=O)OCC)C(=O)OCC	-0.3	0.787	0.8	53.6*	-1.06	17.6
CCc1nnc(NC(=O)c2c(C)nn(-c3ccccc3)c2Cl)s1	-20.9	.	1	-1.1	0.923	2.9
Cc1nn(S(=O)(=O)c2ccc(Cl)cc2)c(C)c1Sc1ccc([N+](=O)[O-])cc1	-5.6	-1.21	1	81.8*	-0.471	2.4
Cc1nc2nc[nH]n2c(=O)c1CCOC(=O)c1c(F)cccc1F	-7.0	-0.415	1	-6.1	-0.0381	0.5
CC(=O)Nc1ccc(OCC(O)Cn2c(C)nc3ccccc32)cc1 (stereo not drawn)	-1.3	-0.0889	1.1	-6.3	-0.661	-5.9
Cc1cc(C(=O)Nc2c(C)nn(Cc3ccc(Cl)cc3)c2C)no1	21.4	1.15	1	-4.4	0.726	-2.9
CC(C)c1ccccc1-n1c(SCC(=O)c2ccc3c(c2)NC(=O)CO3)nc2ccccc2c1=O	41.6	-0.621	0.8	66.7*	-0.0138	18.3
COC(=O)CN(c1ccccc1)S(=O)(=O)c1ccccc1	13.3	0.368	0.7	2.9	.	25.4
